Entries after “also recorded” stand apart in the source; their conditions may differ.
Legend:
[1] = test system: INS‐1 (832/3) cells; assay: Membrane phospholipid AA and EPA composition of INS‐1; assay type: cell-based, rat; conditions: 100 μM AA‐enriched medium, 48 h
[2] = test system: INS‐1 (832/3) cells; assay: Relative gene expression by qPCR in INS‐1; assay type: cell-based, rat; conditions: for Ptges expression vs. control: 2^ΔΔCt method, AA enrichment alone or 10 ng/ml IL‐1β
[3] = test system: INS‐1 (832/3) cells; assay: INS‐1; assay type: cell-based, rat; conditions: for effect of antagonist on the PGE2 dose–response (GSIS): 10 µM antagonist, PGE2 1 pM to 50 μM; for effect of antagonist on the sulprostone dose–response (GSIS): sulprostone 1 pM to 50 μM; for reduction of GSIS at high concentration compared with PGE2: 50–100 µM; for concentration from which the agonist reduces GSIS / effect of agonist on GSIS (dose–response): agonist alone; for effect of agonist on GSIS (dose–response): 1 pM to 50 or 100 μM, 16.7 mM glucose
In short: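 INS‐1 (832/3) cells (passage 35 or below) plated and cultured 72 h before GSIS. Agonists tested from 1 pM to 10, 50 or 100 µM, with or without 20 µM EP3 antagonist or 10 µM other EP antagonists. Insulin measured by in‐house ELISA and expressed relative to 16.7 mM glucose. N = 3–5 independent experiments, mean ± SEM, two‐way ANOVA with Holm–Sidak.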

[4] = test system: rat EP3 receptor; conditions: cited from earlier work
[5] = test system: rat EP1 receptor; conditions: cited from earlier work
[6] = test system: mouse DP2 receptor; assay: Published agonism at mouse DP2 receptor; assay type: biochemical; conditions: from published pKi values of Table 3
[7] = test system: mouse DP2 receptor; conditions: ref Table 3; cited from earlier work
[8] = test system: INS‐1 (832/3) cells; conditions: cited from earlier work
[9] = test system: INS‐1 (832/3) cells; assay: Total insulin content of INS‐1; assay type: cell-based, rat; conditions: 10 ng/ml, regardless of fatty acid treatment
In short: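 Cells at 70% confluence were cultured 48 h in medium with 1% fatty acid‐free BSA, with or without 100 μM AA, then 24 h with vehicle or 10 ng/ml IL‐1β. Assay groups were 1.7 mM glucose, 16.7 mM glucose, 16.7 mM + 10 nM agonist, and 16.7 mM + 20 µM EP3 antagonist. Secreted insulin was given as percent of content; content and secretion by in‐house ELISA. N = 3–4, mean ± SEM, two‐way ANOVA with Holm–Sidak.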

[10] = test system: INS‐1 (832/3) cells; assay: PGE2 production; assay type: cell-based, rat; conditions: BSA or AA cultured cells, 10 ng/mL IL‐1β or vehicle

Compound: CCCCC/C=C\C/C=C\C/C=C\C/C=C\CCCC(=O)O [AA, arachidonic acid]
- AA abundance in membrane phospholipids vs controls [1]: 4 fold
- AA:EPA ratio vs controls [1]: 25 fold
- Ptges expression vs. control [2]: ~ 3.5 fold

Compound: O=C(O)CC/C=C\CC[C@H]1[C@H](N2CCOCC2)C(=O)C[C@H]1OCc1ccc(-c2ccccc2)cc1 [AH2384B]
- effect of antagonist on the PGE2 dose–response (GSIS) [3]: excluded from mediating the effect of PGE2 on GSIS
- effect of antagonist on the sulprostone dose–response (GSIS) ([3]; 10 μM antagonist): neither SC51089, AH2384B, SC19220, nor L161,982 affecting the sulprostone dose–response

Compound: CCC#CC[C@H](C)[C@H](O)C#C[C@@H]1[C@H]2C/C(=C/COCC(=O)O)C[C@H]2C[C@H]1O [Cicaprost, cicaprost]
- reduction of GSIS at high concentration compared with PGE2 [3]: nearly reaching the maximal potency of PGE2
- concentration from which the agonist reduces GSIS [3]: 1 µM

Compound: CC#CCC(C)[C@H](O)/C=C/[C@@H]1[C@H]2C/C(=C/CCCC(=O)O)C[C@H]2C[C@H]1O (stereo partly drawn) [Iloprost, iloprost]
- effect of agonist on GSIS (dose–response) [3]: dose‐dependently reduces GSIS; also recorded: significantly reduce INS‐1 cell GSIS
- agonist type at rat EP3 receptor [4]: full agonist
- agonist type at rat EP1 receptor [5]: only a partial agonist

Compound: COc1ccc2c(c1)c(CC(=O)O)c(C)n2C(=O)c1ccc(Cl)cc1 [Indomethacin, indomethacin]
- effect of agonist on GSIS (dose–response) [3]: no significant effect
- effect of agonist on GSIS (dose–response) ([3]; listed as indomethacin): no effect on GSIS

Compound: CCCCc1nn(-c2ccccc2C(F)(F)F)c(=O)n1Cc1ccc(-c2ccccc2S(=O)(=O)NC(=O)c2sccc2C)cc1 [L161,982]
- effect of antagonist on the PGE2 dose–response (GSIS) [3]: excluded from mediating the effect of PGE2 on GSIS
- effect of antagonist on the sulprostone dose–response (GSIS) ([3]; 10 μM antagonist): neither SC51089, AH2384B, SC19220, nor L161,982 affecting the sulprostone dose–response

Compound: COc1ccc(Br)cc1S(=O)(=O)NC(=O)/C=C/c1ccccc1Cc1ccc2ccccc2c1 [L798,106]
- effect of antagonist on GSIS reduced by PGD2, PGF2α, cicaprost or U‐46619 ([3]; 20 μM L798,106): fully restores INS‐1 (832/3) GSIS
- increase in GSIS vs. 16.7 mM glucose alone ([3]; 20 µM, AA enrichment and 10 ng/ml IL‐1β pretreatment): ~ 30%
- effect of antagonist alone on GSIS ([3]; 20 µM, no IL‐1β treatment, control and AA‐enriched cells): no potentiating effect; also recorded: unaffected
- increase of the IC50 for PGE2 (reduction of GSIS) by antagonist ([3]; PGE2 1 pM to 10 μM with and without 20 μM L798,106): over 100 fold

Compound: CCCCC[C@H](O)/C=C/[C@H]1C(=O)C[C@H](O)[C@@H]1C/C=C\CCCC(=O)O [PGD2]
- reduction of GSIS at high concentration compared with PGE2 [3]: nearly reaching the maximal potency of PGE2
- concentration from which the agonist reduces GSIS [3]: 1 µM

Compound: CCCCC[C@H](O)/C=C/[C@H]1[C@H](O)CC(=O)[C@@H]1C/C=C\CCCC(=O)O [PGE2]
- potentiation of GSIS ([3]; 10 nM, AA‐enriched cells pretreated with IL‐1β): approximately twofold
- effect on GSIS ([3]; 10 nM, IL‐1β‐treated control (BSA) cells): no further inhibitory effect
- effect on GSIS ([3]; 10 nM, cells without IL‐1β, with or without AA enrichment): blunts INS‐1 (832/3) GSIS regardless of AA enrichment
- effect of agonist on GSIS (dose–response) [3]: reduces INS‐1 (832/3) GSIS in a dose‐dependent manner; also recorded: significantly reduce INS‐1 cell GSIS
- maximal reduction in GSIS ([3]; maximal potency): ~ 60%
- reduced potency at DP2 as compared to EP3 [6]: ~ 3000 fold
- agonist type at mouse DP2 receptor [7]: full agonist

Compound: CC/C=C\C[C@H](O)/C=C/[C@H]1[C@H](O)CC(=O)[C@@H]1C/C=C\CCCC(=O)O [PGE3]
- effect on INS‐1 cell GSIS [8]: significantly reduce INS‐1 cell GSIS

Compound: CCCCC[C@H](O)/C=C/[C@H]1[C@H](O)CC(=O)[C@@H]1CCCCCCC(=O)O [PGE 1]
- effect on INS‐1 cell GSIS [8]: significantly reduce INS‐1 cell GSIS

Compound: CCCCC[C@H](O)/C=C/[C@@H]1[C@@H](C/C=C\CCCC(=O)O)[C@@H](O)C[C@H]1O [PGF2α]
- reduction of GSIS at high concentration compared with PGE2 [3]: nearly reaching the maximal potency of PGE2
- concentration from which the agonist reduces GSIS [3]: 1 µM

Compound: CC(=O)NNC(=O)N1Cc2ccccc2Oc2ccc(Cl)cc21 [SC19220]
- effect of antagonist on the PGE2 dose–response (GSIS) [3]: neither of two EP1 antagonists, SC19220 or SC51089, affect the PGE2 dose–response
- effect of antagonist on the sulprostone dose–response (GSIS) ([3]; 10 μM antagonist): neither SC51089, AH2384B, SC19220, nor L161,982 affecting the sulprostone dose–response

Compound: CS(=O)(=O)NC(=O)CCC/C=C\C[C@H]1C(=O)C[C@@H](O)[C@@H]1/C=C/[C@@H](O)COc1ccccc1 [Sulprostone, sulprostone]
- effect of agonist on GSIS (dose–response) [3]: nearly identical results as with PGE2; also recorded: significantly reduce INS‐1 cell GSIS

Compound: IL‐1β: Interleukin‐1β, cytokine used at 10 ng/ml to mimic the diabetic state and induce PGE2 production
- reduction of insulin content [9]: ~50%
- Ptger1 expression ([2]; 10 ng/ml IL‐1β): unaffected
- Ptger3 expression upregulation ([2]; 10 ng/ml IL‐1β): ~ 6 fold
- Ptger4 expression upregulation ([2]; 10 ng/ml IL‐1β): ~ 10 fold
- Ptges2 expression induction ([2]; 10 ng/ml IL‐1β): ~ 2 fold
- Ptges3 expression induction ([2]; 10 ng/ml IL‐1β): ~ 2.5 fold
- Ptgs1 expression induction ([2]; 10 ng/ml IL‐1β): 2–4 fold
- Ptgs2 expression induction ([2]; 10 ng/ml IL‐1β): ~ 10 fold
- Ptges expression vs. control [2]: ~ 100 fold
- substrate‐dependent PGE2 production [10]: only induced with IL‐1β treatment

Compound: PF‐04418948
- effect of antagonist on the PGE2 dose–response (GSIS) [3]: no effect

Compound: SC51089
- effect of antagonist on the PGE2 dose–response (GSIS) [3]: neither of two EP1 antagonists, SC19220 or SC51089, affect the PGE2 dose–response
- effect of antagonist on the iloprost dose–response curve (GSIS) ([3]; 10 μM antagonist, iloprost 1 pM to 100 μM): no effect
- effect of antagonist on the sulprostone dose–response (GSIS) ([3]; 10 μM antagonist): neither SC51089, AH2384B, SC19220, nor L161,982 affecting the sulprostone dose–response

Reference: publication PMC7947324 (Pharmacology Research & Perspectives, 2021)
